Results reported in ChEMBL document CHEMBL1944585, “Design, synthesis, and evaluation of thiol-activated sources of sulfur dioxide (SO₂) as antimycobacterial agents” (J Med Chem, 2012).
pIC50: −log10 of the molar value. Converted amounts (≈) assume the structure as drawn. The source made the active and inactive calls. The rule behind the calls is not given here.

Experiments:
[1] = Prodrug activation of compound assessed as sulphur dioxide formation at 100 uM after 30 mins in phosphate buffer at pH 7.4 by pararosaniline-based colorimetric assay in presence of cysteine; details: pH 7.4, 0.5 h
Method in brief: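 Sulfite detection: 900 μL p-rosaniline dye plus 50 μL saturated HgCl2 plus 50 μL sample, kept in the dark 15 min until violet colour developed, then absorbance read.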

[2] = test system: Mycobacterium tuberculosis; assay: Antimycobacterial activity against Mycobacterium tuberculosis H37Rv by ten-fold serial dilution method; type: functional
Method in brief: (§1)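 Agar dilution: ten-fold serial dilutions incorporated into Middlebrook 7H11 agar with OADC. Inoculum from fresh 7H11 slants, adjusted to 1 mg mL−1 wet weight in 0.05% Tween 80 saline, diluted 10−2 (approx. 10^7 cfu mL−1); 5 μL spotted per tube. 37 °C, read at 28 days. MIC = lowest concentration giving complete growth inhibition.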

[3] = Prodrug activation of compound assessed as sulphur dioxide formation at 100 uM after 4 hrs in phosphate buffer at pH 7.4 by pararosaniline-based colorimetric assay in presence of cysteine; details: pH 7.4, 4 h
[4] = test system: Mycobacterium tuberculosis; assay: Antimycobacterial activity against Mycobacterium tuberculosis H37Rv assessed as growth inhibition at 2 ug/ml by ten-fold serial dilution method in presence of cysteine; type: functional, organism-based
Method in brief: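 Test material was a cysteine mixture in pH 7.4 buffer, taken about 2 h after mixing and tested at 2 μg mL−1. Run on 7H11-OADC agar against H37Rv: inoculum approx. 10^7 cfu mL−1, 5 μL spotted, 37 °C, read at 28 days for complete growth inhibition.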

HEK293 = assay: Cytotoxicity against human HEK293 cells after 72 hrs by XTT assay; type: cell-based; details: HEK293, 72 h
[5] = Selectivity index, ratio of IC50 for HEK293 cells to MIC for Mycobacterium tuberculosis H37Rv; type: functional
[6] = test system: Mycobacterium tuberculosis; assay: Antimycobacterial activity against Mycobacterium tuberculosis H37Rv assessed as growth inhibition at 100 ug/ml by ten-fold serial dilution method; type: functional, organism-based; method in brief: as §1

Row | Structure (SMILES) | Drug degradation [1] [µM] | MIC [2] [µM] | MIC99 [2] [µg/mL] | Drug degradation [3] | growth inhibition (GI) [4] | pIC50 (HEK293) | Selectivity Index [5] | growth inhibition (GI) [6]
1 | O=[N+]([O-])c1ccc(S(=O)(=O)N2CCOCC2)c([N+](=O)[O-])c1 | 96 | 19.6 (≈ 6.22 µg/mL) | 6.25 (≈ 19.7 µM) | – | – | – | – | –
2 | O=[N+]([O-])c1ccc(S(=O)(=O)Nc2ccccc2)c([N+](=O)[O-])c1 | 55 | 9.7 (≈ 3.14 µg/mL) | 3.13 (≈ 9.68 µM) | – | – | – | – | –
3 | COc1ccc(NS(=O)(=O)c2ccc([N+](=O)[O-])cc2[N+](=O)[O-])cc1 | 79.5 | 4.4 (≈ 1.55 µg/mL) | 1.56 (≈ 4.42 µM) | – | – | – | – | –
4 | NCc1ccccc1 [BENZYLAMINE] | – | > 250 | > 100 | – | – | – | – | –
5 | O=[N+]([O-])c1ccc(S(=O)(=O)Nc2cccc(F)c2)c([N+](=O)[O-])c1 | 24 | 73 (≈ 24.9 µg/mL) | 25 (≈ 73.3 µM) | – | – | – | – | –
6 | O=[N+]([O-])c1ccccc1S(=O)(=O)NCc1ccccc1 | 0 | > 100 | > 50 | Not Active | – | – | – | –
7 | O=[N+]([O-])c1ccc(NCc2ccccc2)c([N+](=O)[O-])c1 | 0 | > 250 | > 100 | – | – | – | – | –
8 | O=[N+]([O-])c1ccc(S(=O)(=O)NCc2ccccc2)c([N+](=O)[O-])c1 | 100 | 0.15 (≈ 0.0506 µg/mL) | 0.05 (≈ 0.148 µM) | – | inactive | 5.15 | 47 | –
9 | CNCc1ccccc1 [N-BENZYLMETHYLAMINE] | – | > 250 | > 100 | – | – | – | – | inactive
10 | CN(Cc1ccccc1)S(=O)(=O)c1ccc([N+](=O)[O-])cc1[N+](=O)[O-] | 100 | 1.1 (≈ 0.386 µg/mL) | 0.4 (≈ 1.14 µM) | – | – | – | – | –
11 | O=S(=O)(NCc1ccccc1)c1ccccc1 | 0 | > 100 | > 50 | Not Active | – | – | – | –
12 | COC(=O)C1CCCN1S(=O)(=O)c1ccc([N+](=O)[O-])cc1[N+](=O)[O-] (stereo unspecified) | 83 | 35 (≈ 12.6 µg/mL) | 12.5 (≈ 34.8 µM) | – | – | – | – | –
13 | CN1CCN(S(=O)(=O)c2ccc([N+](=O)[O-])cc2[N+](=O)[O-])CC1 | 88 | 38 (≈ 12.6 µg/mL) | 12.5 (≈ 37.8 µM) | – | – | – | – | –
14 | O=[N+]([O-])c1ccc(Cl)c([N+](=O)[O-])c1 [DINITROCHLOROBENZENE] | 0 | 30.8 (≈ 6.24 µg/mL) | 6.25 (≈ 30.9 µM) | – | – | – | – | –
15 | O=S([O-])[O-].[Na+].[Na+] | – | – | – | – | – | – | – | inactive
16 | O=[N+]([O-])c1ccc(S(=O)(=O)NCc2ccccc2)cc1 | 0 | > 100 | > 50 | Not Active | – | – | – | –
17 | COC(=O)C(C)NS(=O)(=O)c1ccc([N+](=O)[O-])cc1[N+](=O)[O-] (stereo unspecified) | 93 | 18.7 (≈ 6.23 µg/mL) | 6.25 (≈ 18.8 µM) | – | – | – | – | –
18 | NNC(=O)c1ccncc1 [ISONIAZID] | – | 0.37 (≈ 0.0507 µg/mL) | 0.05 (≈ 0.365 µM) | – | – | – | – | –
19 | O=[N+]([O-])c1ccc(S(=O)(=O)N2CCCCC2)c([N+](=O)[O-])c1 | 91 | 2.5 (≈ 0.788 µg/mL) | 0.78 (≈ 2.47 µM) | – | – | – | – | –
20 | CS(=O)(=O)NCc1ccccc1 | 0 | > 100 | > 50 | Not Active | – | – | – | –
21 | CCCN(Cc1ccccc1)S(=O)(=O)c1ccc([N+](=O)[O-])cc1[N+](=O)[O-] | 88 | 8.25 (≈ 3.13 µg/mL) | 3.13 (≈ 8.25 µM) | – | – | – | – | –
